An excerpt weighted towards active compounds, which were near 8.9% of everything screened.
Lmaj promast – Leishmania major promastigote growth inhibition; Leishmania major promastigotes, resazurin fluorescence viability; inhibition, % at 10 µM; 200,000 compounds, 9% hits; AID 1063; in the data active = inhibition above about 50%;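 also: promastigotes grown with compound for 44 hours at 28 °C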
HSV replic up – increases HSV replication in cells; HSV replication augmentation in cells, fold increase; 220,000 compounds, 0.005% hits; maximum fold increase; in the data active = maximum fold increase above about 1.5; tested in PC3 cells
MT stabilize HCS – microtubule stabilization, imaging screen; 200,000 compounds, 0.83% hits; HeLa tubulin immunostaining HCS, 24 h; share of cells brighter than vehicle mean+2SD; % tubulin-high responders, % at 10 µM; AID 2205;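 active = plate Z-score above 3 for both tubulin-high and condensed-nucleus cell shares, with cell loss under 80%, at 10 µM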;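 also: anti alpha tubulin signal scored within the nucleus-defined area of each cell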
bCat nuc transl – alters nuclear translocation of beta-catenin in HeLa cells. immunofluorescence imaging. 190,000 compounds, 0.3% hits. nuclear translocation activity, % at 5 µM;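 active = nuclear translocation activity above 50% at 5 µM, with a well cell count of 50 or more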;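 also: per-cell ratio of nuclear to cytoplasmic median beta-catenin stain intensity; plate controls were DMSO negative control for no effect and GSK-3 inhibitor IX positive control for full effect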
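assay system = human HeLa cells, endogenous beta-catenin | times = compound treatment 24 h, 37°C, 5% CO2 | detection = Anti-beta-catenin immunofluorescence on PFA-fixed, Triton-permeabilized cells, DAPI nuclei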
Dynein transport – dynein cargo transport inhibition; 3617.4 mouse cells, GR-EGFP nuclear translocation imaging; test concentration mostly 20 µM; stimulated with dexamethasone, 1 µM; active compounds read low; z-score, hits read low; 220,000 compounds, 0.47% hits; AID 1381;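 active = plate z-score of nuclear minus cytoplasmic receptor signal below a set negative limit, without overly bright fluorescence or cell loss, cut at about -3.5 in these data, passing the limit was not always enough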;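 also: z-score of nuclear minus cytoplasmic ring GR-EGFP intensity difference per well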
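Also added – dexamethasone, 1.0 µM final · Buffer or medium – tet-free, stripped-serum medium · Schedule – induction 48 h, compound 1 h, agonist 30 min · Detection – formaldehyde fixation, Hoechst nuclear stain, 10x automated fluorescence imaging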
An asterisk follows results filed as active; i = inactive; · = no result shown.

SMILES	Lmaj promast	HSV replic up	MT stabilize HCS	bCat nuc transl	Dynein transport
CCOc1ccc(-c2[nH]ncc2Oc2ccccc2OC)c(O)c1	15.5	i	2.8	5.7	-0.497
COC(=O)c1ccc(NC(=O)C(=O)N2CCN(C(=S)Nc3ccc(C)cc3)CC2)cc1	66.0*	i	2.5	-1.4	-0.563
C=C(C)Cn1c(C)cc(C)c(S(=O)(=O)c2ccc(C)cc2)c1=O	67.7*	i	2.8	-0.1	0.261
COc1ccc(NC(=O)CN(c2cc(C)cc(C)c2)S(=O)(=O)c2c(C)noc2C)cc1	-1.6	i	3.9	-6.5	1.42
O=S(=O)(N1CCCCC1)n1c(Cc2ccccc2)nc2ccccc21	54.2*	i	2.2	0.6	-0.17
Cc1cc(C(=O)NCC(=O)OC(C(=O)Nc2cc(C(F)(F)F)ccc2Cl)c2ccccc2)ccc1[N+](=O)[O-] (centres undefined)	39.1	i	1.5	·	1.22
O=c1[nH]c(N2CCc3ccccc3C2)nc2c1CCCC2	-1.8	·	2.4	·	0.00463
COc1ccc(/C=N/NC(=O)CCN2CCCCC2c2cccnc2)cc1Cn1cc([N+](=O)[O-])cn1 (centres undefined)	·	i	·	-1.6	-0.637
CC(C)CNC(=O)C1CCN(Cc2ccc(OCc3ccccc3)cc2)CC1	31.9	i	3.5	0.1	-1.2
O=C(N/N=C/c1ccc([N+](=O)[O-])o1)c1ccc(O)cc1	99.6*	i	2.4	·	0.805
CC(C)Cn1c2c(c(O)c(C(=O)Nc3ccc(F)cc3)c1=O)CCCC2	9.9	i	6.7	0.8	-0.0902
COc1ccc(/C=C/C(=O)OCC(=O)Nc2cc3oc4ccccc4c3cc2OC)cc1	0.1	i	4.8	-5.9	-0.376
Cc1ccc(S(=O)(=O)N(C)c2ccc(C(=O)N3CCN(Cc4ccc5c(c4)OCO5)CC3)cc2)cc1	99.8*	i	1.0	·	0.112
O=C(COc1ccc(Cl)cc1)NCCCn1ccnc1	6.9	i	5.0	-0.9	-0.199
O=C(CSc1nnc(-c2cccnc2)n1Cc1ccco1)Nc1nc(-c2ccc(F)cc2)cs1	73.3*	i	8.3	1.9	-0.444
COc1ccc(NCc2ccc([N+](=O)[O-])s2)cc1	73.3*	i	2.1	0.3	-1.37
Cc1ccc(NCCC(=O)c2cccc([N+](=O)[O-])c2)c(C)c1	97.1*	i	2.5	3.9	-0.787
O=C(Oc1c(-c2ccccc2Cl)oc2ccccc2c1=O)c1ccc(Cl)cc1	54.9*	i	4.4	·	0.523
Cc1ccc2nc(N/C(N)=N/S(=O)(=O)c3ccc([N+](=O)[O-])cc3)nc(C)c2c1	98.7*	i	2.9	-0.5	2.02
CCOC(=O)Cc1cc(=O)n2[nH]c(-c3ccccc3)c(-c3ccccc3)c2n1	-10.1	i	2.0	-1.6	-0.909
CCOC(=O)C1=c2/c(=C/c3ccncc3)c(N)c(C(=O)OC)n2C(=O)C(c2ccncc2)S1 (centres undefined)	55.7*	i	1.8	-1.9	1.61
c1ccc(-c2cnnc(-c3ccccn3)n2)cc1	·	i	·	·	·
Cn1cc(CN2CCN(Cc3ccc4c(c3)OCO4)CC2)c(-c2ccccc2F)n1	60.4*	i	2.3	-0.8	-1.11
COCc1ccc(C(=O)N2CCCC(CCC(=O)NCc3ccccc3F)C2)o1 (centres undefined)	0.4	i	23.5*	40.9	2.6
Cc1[nH]nc2c1C(c1ccco1)C(C#N)=C(N)O2 (centres undefined)	24.7	i	2.2	0.5	-0.0107
SMILES	Lmaj promast	HSV replic up	MT stabilize HCS	bCat nuc transl	Dynein transport
O=C(O)c1cc([N+](=O)[O-])ccc1C(=O)Nc1ccccc1	-3.0	i	3.0	-0.1	1.12
O=C(c1ccccc1)c1ccc(Sc2ccc([N+](=O)[O-])cc2)cc1	·	i	·	-0.4	0.207
COc1cc(CNCCO)ccc1OCC(=O)Nc1ccc(Br)cc1	100.3*	i	3.1	0.0	1.79
O=C(CCn1ccnc1)Nc1ccc2ccccc2c1	73.9*	i	3.4	-3.3	-0.321
CCOc1ccccc1NC(=S)N1CCN(c2nc(-c3ccc(F)cc3)cs2)CC1	90.0*	i	1.7	-0.1	-1.03
CN(Cc1ccc(O)cc1)C1CCCCC1	93.3*	i	2.6	-1.8	-0.116
O=C1CC2(CCCC2)CC(=O)N1CCCCN1CCN(c2ncccn2)CC1	59.5*	i	2.4	1.2	-0.36
COc1cc(/C=C/C(=O)Nc2ccc(N3CCCCC3)c(S(=O)(=O)Nc3ccccc3Cl)c2)cc(OC)c1OC	53.2*	i	3.6	-1.0	0.513
O=C(/C=C\c1ccco1)Nc1nc(-c2ccc3ccccc3c2)cs1	3.4	i	4.5	-1.1	-1.44
CCOc1cccc(CN2CCCC(CCC(=O)NCc3ccccc3F)C2)c1O (centres undefined)	56.3*	i	2.3	-2.0	0.829
COC(=O)c1cccc(NC(=O)NC2CCCN2S(=O)(=O)c2ccc(Cl)cc2)c1 (centres undefined)	76.0*	i	1.6	·	0.431
O=C(c1cc2n(n1)C(C(F)(F)F)CC(c1ccco1)N2)N1CCN(c2ccccn2)CC1 (centres undefined)	-0.8	i	2.1	-3.0	-0.58
O=C(N/N=C/c1ccc([N+](=O)[O-])o1)c1ccncc1	·	i	·	5.6	0.424
CC(C)CC(NC(=O)C(NC(=O)C(Cc1ccc(OCc2ccccc2)cc1)NC(=O)OC(C)(C)C)C(C)C)C(N)=O (centres undefined)	8.6	i	4.2	1.3	-0.252
C=CCn1c(SCC(=O)Nc2sccc2C(N)=O)nc2ccccc2c1=O	2.0	i	3.2	5.7	0.321
Cc1c(Cl)c([N+](=O)[O-])nn1CC(=O)Nc1ccc2c(c1)OCO2	81.2*	i	3.5	·	-0.278
Cc1ccc(S(=O)(=O)Nc2ccc(SC(F)F)cc2)c(C)c1	0.9	i	1.8	-0.4	0.845
O=C(CC1C(=O)NCCN1C/C=C/c1ccccc1)NCCCC1CCCC1 (centres undefined)	-8.0	i	0.6	2.5	-0.574
CCCOc1cccc(-c2nn(-c3ccccc3)cc2/C=C(\C#N)C(=O)NCCCn2ccnc2)c1	89.3*	i	4.3	1.2	0.269
CC(=O)N(Cc1cccnc1)c1cccc(-c2nc3ccccc3s2)c1	100.3*	i	1.8	-0.2	-0.25
CCOC(=O)N1CCC(N2CCCC(C(=O)c3cc(F)ccc3OC)C2)CC1 (centres undefined)	81.6*	i	4.7	2.8	-0.462
COc1ccc2nc3sc(C(=O)NCCCN4CCc5ccccc5C4)cc3cc2c1	99.7*	i	3.5	-1.2	0.306
CN1CCC(Oc2ccccc2Sc2ccc(C(F)(F)F)cc2)CC1	99.2*	i	1.8	1.5	0.785
Cc1ccc(Cl)cc1NC(=O)CCC(=O)Nc1cc(Cl)ccc1C	-5.5	i	1.7	·	0.0247
CCCC(=O)Nc1nc2ccc(OCC)cc2s1	14.9	i	4.7	2.0	0.271
Clc1ccccc1CONc1ncnc2nonc12	5.2	i	3.3	0.8	0.352
COc1ccc(CNC(=O)CN(Cc2ccc(Cl)cc2)S(=O)(=O)c2ccccc2)cc1	12.4	i	1.5	3.2	-1.48
CC(C)(C)c1ccc(C(=S)N2CCN(c3ccccc3)CC2)cc1	·	i	·	-0.6	-0.639
Cc1cccc(NC(=O)NCCN2C(=O)C3C4C=CC(C4)C3C2=O)c1 (centres undefined)	-1.7	i	3.1	·	-0.116
